Measurements reported in ChEMBL document CHEMBL4513216, “Probing the Open Global Health Chemical Diversity Library for Multistage-Active Starting Points for Next-Generation Antimalarials” (ACS Infect Dis, 2020).

Assay: Toxicity liver stage against HepG2, at 10uM
Assay type: cell-based
Set-up: test concentration 10 uM, cell line HepG2-A16-CD81EGFP
Conditions: human, HepG2-A16-CD81EGFP cells; read-out: INHIBITION
How it was run: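 Uninfected HepG2-A16-CD81EGFP cells, 3 × 10^3 per well, 1536-well, plated on prespotted compound at 10 μM final, parasite-free screening media added to match infected plates; puromycin 10 μM positive, DMSO 0.5% negative; run in parallel with 48 h PbLuc assay at 37 °C, 5% CO2; viability by CellTiter-Glo luminescence, normalized to controls.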

SMILES: NS(=O)(=O)c1cccnc1NCc1ccco1
- cytotoxicity at 10 µM: -8.21%

SMILES: Cc1n[nH]c2c1C(c1ccc3c(c1)OCCO3)SCC(=O)N2 (stereo unspecified)
- cytotoxicity at 10 µM: -0.37%

SMILES: CCOCC(=O)NCCn1ccc(-c2ccccn2)n1
- cytotoxicity at 10 µM: 11.4%

SMILES: Cc1cc(CN2C[C@@H]3CN(Cc4ccsc4)CCO[C@@H]3C2)no1
- cytotoxicity at 10 µM: -139%

SMILES: COc1cc(CO)c(OC)c2c1OCO2
- cytotoxicity at 10 µM: -2.93%

SMILES: CS(=O)(=O)N1CCCC12CCCN(S(=O)(=O)c1cc(F)cc(F)c1)C2 (stereo unspecified)
- cytotoxicity at 10 µM: 10.9%

SMILES: CCc1ncnc2c1CCN(C(=O)N1CCCC1)CC2
- cytotoxicity at 10 µM: 5.46%

SMILES: Cc1ccc(CNC(=O)c2cc(NC(=O)C3CC3)n(C)n2)o1
- cytotoxicity at 10 µM: 4.82%

SMILES: O=C(c1cc(-c2ccco2)cs1)N1CCOCC1
- cytotoxicity at 10 µM: 4.81%

SMILES: COC(=O)CN1CCC(C(F)(F)F)CC1
- cytotoxicity at 10 µM: 8.12%

SMILES: CCCS(=O)(=O)NC(=O)c1ccc(-n2nc(C)cc2C)cc1
- cytotoxicity at 10 µM: 1.36%

SMILES: O=C(NC1=NCCS1)C1CSCN1C(=O)C1CCCC1 (stereo unspecified)
- cytotoxicity at 10 µM: 6.8%

SMILES: CC(C)Cc1nc(CN2CCC(N3CCN(C)C3=O)CC2)no1
- cytotoxicity at 10 µM: 14%

SMILES: CS(=O)(=O)CCNC(=O)N1CC2(CCCC2)c2ccccc21
- cytotoxicity at 10 µM: 0.883%

SMILES: O=C(CNC(=O)c1cc(Cl)ccn1)Nc1nccs1
- cytotoxicity at 10 µM: -1.87%

SMILES: CCC(CC)NC(=O)c1nc2n(n1)-c1ccccc1S(=O)(=O)N2
- cytotoxicity at 10 µM: 8.3%

SMILES: Clc1cccnc1N1CCC(NCc2cccc3cn[nH]c23)C1 (stereo unspecified)
- cytotoxicity at 10 µM: 13.7%

SMILES: O=C(Nc1cnn(Cc2ccc(Cl)cc2)c1)N[C@@H]1C=C[C@H](CO)C1
- cytotoxicity at 10 µM: -2.96%

SMILES: Cc1cc(CN2CCN(C(=O)CCc3cccs3)CC2)on1
- cytotoxicity at 10 µM: -5%

SMILES: Cc1nc(C)n(CC2CCCCN2Cc2nnc(-c3ccco3)o2)n1 (stereo unspecified)
- cytotoxicity at 10 µM: -10.2%

SMILES: COCc1ccccc1NC(=O)NCc1ccc(OCC2CC2)nc1
- cytotoxicity at 10 µM: 3.88%

SMILES: Cn1ccc2c(C(=O)N3CCN(C(=O)C4CCCC4)CC3)cccc21
- cytotoxicity at 10 µM: -0.53%

SMILES: O=C(NC1CCCN(c2ccccc2F)C1)c1ccon1 (stereo unspecified)
- cytotoxicity at 10 µM: -6.43%

SMILES: O=C1CN(C(=O)C2CCOCC2)CCN1Cc1ccc(Cl)cc1
- cytotoxicity at 10 µM: -146%

SMILES: CCNC(=O)CN(Cc1ccoc1)C1CCCCC1
- cytotoxicity at 10 µM: 7.59%

SMILES: Cc1nsc(NCc2ccc(S(=O)(=O)N(C)C(C)C)cc2)n1
- cytotoxicity at 10 µM: 16.2%

SMILES: CS(=O)(=O)NCCNC(=O)C1(c2cccc(Cl)c2)CC1
- cytotoxicity at 10 µM: 5.63%

SMILES: CNC(=O)[C@H]1C[C@@H]2CCN(Cc3ccc4c(c3)OCO4)C[C@@H]2O1
- cytotoxicity at 10 µM: 5.79%

SMILES: COCC(=O)N1CCCN(Cc2cc(C(C)C)no2)CC1
- cytotoxicity at 10 µM: 5.97%

SMILES: Cc1nc(CC(=O)N2CCC3(CC2)CC(=O)N(CC2CCCO2)C3)cs1 (stereo unspecified)
- cytotoxicity at 10 µM: -7.85%

SMILES: COc1cc(C)c(C2CC(=O)NCc3nc4sccn4c32)cc1C (stereo unspecified)
- cytotoxicity at 10 µM: -2.19%

SMILES: Oc1ccc(-c2c(-c3ccccc3)ncn2C[C@H]2CCCN2)cc1
- cytotoxicity at 10 µM: 17.5%

SMILES: Cc1cc(C)n(CC(C)Nc2nc(C)nc3c2CCNC3)n1 (stereo unspecified)
- cytotoxicity at 10 µM: 2.51%

SMILES: COc1nccc(N2CC[C@H](CO)[C@@H](O)C2)c1C#N
- cytotoxicity at 10 µM: -141%

SMILES: Cc1nccc(CNC(=O)CCc2c(C)nc3cc(O)nn3c2C)n1
- cytotoxicity at 10 µM: -1.56%

SMILES: Cc1ccc(CC(=O)N2CCCC(n3ccnc3C(C)C)C2)cn1 (stereo unspecified)
- cytotoxicity at 10 µM: -5.11%

SMILES: CCc1nc(C2CCCN2C(=O)CCc2nc(C3CC3)no2)no1 (stereo unspecified)
- cytotoxicity at 10 µM: -2.66%

SMILES: CN(C)c1cc(C(=O)N2CCN(c3cc(C#N)ccn3)CC2)ccn1
- cytotoxicity at 10 µM: -9.27%

SMILES: CC(C)(C)C(=O)NCCc1ccn(-c2ccccc2)n1
- cytotoxicity at 10 µM: 1.76%

SMILES: Cn1cncc1CN1CCc2nc3sccc3c(=O)n2CC1
- cytotoxicity at 10 µM: -3.75%

SMILES: COc1ccccc1CN1C[C@@H]2COC[C@]2(COc2cccnc2)C1
- cytotoxicity at 10 µM: 6.24%

SMILES: Cn1cc(CN2CCCC23CCN(C(=O)c2ccccc2)CC3)cn1
- cytotoxicity at 10 µM: 0.613%

SMILES: CC(=O)N1CCC2(CC1)COCCN2CCN(C)C
- cytotoxicity at 10 µM: -7.98%

SMILES: CC1c2ncc(CNC(=O)C3CC3)n2CCN1Cc1cnn(C)c1 (stereo unspecified)
- cytotoxicity at 10 µM: -20.2%

SMILES: CC(C)NC(=O)[C@H]1C[C@@H]2[C@@H](C1)OCCN2Cc1cccs1
- cytotoxicity at 10 µM: 10.3%

SMILES: Cc1ccc(C(=O)N2CCC3(CC2)COC(COc2ccccn2)C3)o1 (stereo unspecified)
- cytotoxicity at 10 µM: -0.954%
